Reference: ChEMBL document CHEMBL5329191, “Optimization of the 2-arylquinazoline-4(3H)one scaffold for a selective and potent antitrypanosomal agent: modulation of the mechanism of action through chemical functionalization” (RSC Med Chem, 2023)
Active and inactive are the calls of the source. No cut-off for these calls is given here.

What was measured:
Trypanosoma cruzi [1] = assay: Antitrypanosomal activity against of Trypanosoma cruzi epimastigotes; assay type: functional, organism-based
Leishmania infantum [2] = assay: Antileishmanial activity against Leishmania infantum promastigotes; assay type: functional, organism-based
Trypanosoma cruzi [3] = assay: Antitrypanosomal activity against of Trypanosoma cruzi epimastigotes assessed as increase in IC50 in presence of FA; assay type: functional
Leishmania infantum [4] = assay: Antileishmanial activity against Leishmania infantum promastigotes assessed as increase in IC50 in presence of FA; assay type: functional
Trypanosoma cruzi [5] = assay: Antitrypanosomal activity against of Trypanosoma cruzi epimastigotes in presence of FA; assay type: functional, organism-based
Leishmania infantum [6] = assay: Antileishmanial activity against Leishmania infantum promastigotes in presence of FA; assay type: functional, organism-based
Trypanosoma cruzi [7] = assay: Induction of ROS production in Trypanosoma cruzi epimastigotes by DCFH-DA staining based flow cytometry analysis; assay type: functional, organism-based
Outline: (§1)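 Oxidative stress in parasite cultures was read fluorometrically with the 2,7-dichlorodihydrofluorescein diacetate (DCFH-DA) probe against a negative-control culture, and was also run with metal cations present.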

Trypanosoma cruzi [8] = assay: Induction of NO production in Trypanosoma cruzi epimastigotes by Griess method; assay type: functional, organism-based
Outline: (§2)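 NO production in parasite cultures was measured at three test concentrations, either 25, 50 and 100 μM or 1, 5 and 10 μM depending on the compound.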

Leishmania infantum [9] = assay: Induction of ROS production in Leishmania infantum promastigotes by DCFH-DA staining based flow cytometry analysis; assay type: functional, organism-based; outline: as §1
Leishmania infantum [10] = assay: Induction of NO production in Leishmania infantum promastigotes by Griess method; assay type: functional, organism-based; outline: as §2
Trypanosoma cruzi [11] = assay: Antitrypanosomal activity against of Trypanosoma cruzi epimastigotes at 25 uM; assay type: functional

Structure (SMILES) | IC50 (Trypanosoma cruzi [1]) [µM] | IC50 (Leishmania infantum [2]) [µM] | Activity (Trypanosoma cruzi [3]) [%] | Activity (Leishmania infantum [4]) [%] | IC50 (Trypanosoma cruzi [5]) [µM] | IC50 (Leishmania infantum [6]) [µM] | Activity (Trypanosoma cruzi [7]) | Activity (Trypanosoma cruzi [8]) | Activity (Leishmania infantum [9]) | Activity (Leishmania infantum [10]) | inhibition at 25 µM (Trypanosoma cruzi [11]) [%]
Cc1ccc(-c2nc3ccccc3c(=O)[nH]2)cc1 | > 25 | 5.23 | – | – | – | – | – | – | – | – | –
Oc1nc(-c2ccc(F)cc2)nc2ccccc12 | 22.7 | 8.67 | 47 | 14 | 33.2 | 9.78 | – | – | – | – | –
O=c1[nH]c(-c2ccc(Cl)cc2)nc2ccccc12 | 18.1 | 4.88 | 34 | 27 | 24.2 | 6.22 | inactive | inactive | inactive | inactive | –
Cc1ccc(-c2nc(NN)c3ccccc3n2)cc1 | 18 | 1.2 | – | – | – | – | – | – | – | – | –
NNc1nc(-c2ccc(Br)cc2)nc2ccccc12 | 14.3 | 2.13 | 48 | 33 | 25.2 | 2.83 | – | – | – | – | –
NNc1nc(-c2cccc(Br)c2)nc2ccccc12 | > 25 | 21.1 | – | – | – | – | – | – | – | – | 21.4
